# In BindingDB's records for doi:10.1021/jm970671g (Signal Pharmaceuticals, 1998):
# Molecular target: T1, Nuclear factor NF-kappa-B p105 subunit (Homo sapiens, UniProt P19838)
# T1 sequence (P19838 whole entry): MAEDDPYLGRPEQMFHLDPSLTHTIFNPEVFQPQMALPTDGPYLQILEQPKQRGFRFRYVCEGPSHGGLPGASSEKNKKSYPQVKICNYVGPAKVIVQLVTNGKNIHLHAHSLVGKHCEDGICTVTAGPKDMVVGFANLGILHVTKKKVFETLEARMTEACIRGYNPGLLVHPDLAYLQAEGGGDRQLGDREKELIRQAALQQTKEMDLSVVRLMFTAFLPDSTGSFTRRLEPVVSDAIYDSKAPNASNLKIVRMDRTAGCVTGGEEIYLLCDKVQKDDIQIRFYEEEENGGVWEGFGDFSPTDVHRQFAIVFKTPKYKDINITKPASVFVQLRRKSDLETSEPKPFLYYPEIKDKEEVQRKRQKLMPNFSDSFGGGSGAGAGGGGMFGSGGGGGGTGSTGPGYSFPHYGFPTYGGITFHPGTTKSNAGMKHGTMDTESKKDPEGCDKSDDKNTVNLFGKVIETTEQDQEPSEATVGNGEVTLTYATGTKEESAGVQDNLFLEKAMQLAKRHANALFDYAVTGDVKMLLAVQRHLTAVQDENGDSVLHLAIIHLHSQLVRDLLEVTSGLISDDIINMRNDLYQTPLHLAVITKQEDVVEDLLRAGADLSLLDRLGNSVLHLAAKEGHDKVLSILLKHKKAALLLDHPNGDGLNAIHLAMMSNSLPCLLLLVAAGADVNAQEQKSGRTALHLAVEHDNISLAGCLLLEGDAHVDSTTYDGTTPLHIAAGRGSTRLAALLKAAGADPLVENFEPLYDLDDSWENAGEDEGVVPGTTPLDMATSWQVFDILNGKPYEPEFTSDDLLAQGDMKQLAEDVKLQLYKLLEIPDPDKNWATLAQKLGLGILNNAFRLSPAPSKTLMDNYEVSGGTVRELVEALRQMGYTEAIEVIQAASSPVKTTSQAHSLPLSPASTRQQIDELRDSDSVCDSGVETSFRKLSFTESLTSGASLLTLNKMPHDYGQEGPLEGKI
# Assay: In vitro inhibitory activity against human Jurkat T-Cells stably transfected with an Nuclear factor kappa B transcription factor
# Summary of the method: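 Jurkat T-cells stably carrying NF-κB site (MHC promoter) on minimal SV-40 promoter driving luciferase, plated 1 × 10^6 cells/mL in 10% Serum-Plus 18 h prior. Compound in 0.2% DMSO/H2O added 0.5 h at 37 °C; induced with PMA 50 ng/mL and PHA 1 μg/mL, 5 h at 37 °C. Lysate luminescence read; IC50 = concentration halving luciferase versus control.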
row,IC50 [nM],SMILES
1,> 10000,"Nc1ncc(C(=O)Nc2cc(Cl)cc(Cl)c2)c(C(F)(F)F)n1 [2-Amino-4-trifluoromethyl-pyrimidine-5-carboxylic acid (3,5-dichloro-phenyl)-amide]"
2,> 10000,"O=C(Nc1cc(Cl)cc(Cl)c1)c1cnc(NCc2ccccc2)nc1C(F)(F)F [2-Benzylamino-4-trifluoromethyl-pyrimidine-5-carboxylic acid (3,5-dichloro-phenyl)-amide]"
3,> 10000,"CCCCNc1ncc(C(=O)Nc2cc(Cl)cc(Cl)c2)c(C(F)(F)F)n1 [2-Butylamino-4-trifluoromethyl-pyrimidine-5-carboxylic acid (3,5-dichloro-phenyl)-amide]"
4,800,"O=C(Nc1cc(Cl)nc(Cl)n1)c1cnc(Cl)nc1C(F)(F)F [2-Chloro-4-trifluoromethyl-pyrimidine-5-carboxylic acid (2,6-dichloro-pyrimidin-4-yl)-amide]"
5,> 10000,"Cc1cccc(C)c1NC(=O)c1cnc(Cl)nc1C(F)(F)F [2-Chloro-4-trifluoromethyl-pyrimidine-5-carboxylic acid (2,6-dimethyl-phenyl)-amide]"
6,900,"O=C(Nc1cc(Cl)c(Cl)c(Cl)c1)c1cnc(Cl)nc1C(F)(F)F [2-Chloro-4-trifluoromethyl-pyrimidine-5-carboxylic acid (3,4,5-trichloro-phenyl)-amide]"
7,50,"O=C(Nc1cc(C(F)(F)F)cc(C(F)(F)F)c1)c1cnc(Cl)nc1C(F)(F)F [2-Chloro-4-trifluoromethyl-pyrimidine-5-carboxylic acid (3,5-bis-trifluoromethyl-phenyl)-amide]"
8,500,"O=C(Nc1cc(Cl)cc(Cl)c1)c1cnc(Cl)nc1C(F)(F)F [2-Chloro-4-trifluoromethyl-pyrimidine-5-carboxylic acid (3,5-dichloro-phenyl)-amide]"
9,2300,"CN(C(=O)c1cnc(Cl)nc1C(F)(F)F)c1cc(Cl)cc(Cl)c1 [2-Chloro-4-trifluoromethyl-pyrimidine-5-carboxylic acid (3,5-dichloro-phenyl)-methyl-amide]"
10,1200,"COc1cc(NC(=O)c2cnc(Cl)nc2C(F)(F)F)cc(OC)c1 [2-Chloro-4-trifluoromethyl-pyrimidine-5-carboxylic acid (3,5-dimethoxy-phenyl)-amide]"
11,> 10000,CCCCNC(=O)c1cc(NC(=O)c2cnc(Cl)nc2C(F)(F)F)cc(C(F)(F)F)c1 [2-Chloro-4-trifluoromethyl-pyrimidine-5-carboxylic acid (3-butylcarbamoyl-5-trifluoromethyl-phenyl)-amide]
12,5000,NC(=O)c1cc(NC(=O)c2cnc(Cl)nc2C(F)(F)F)cc(C(F)(F)F)c1 [2-Chloro-4-trifluoromethyl-pyrimidine-5-carboxylic acid (3-carbamoyl-5-trifluoromethyl-phenyl)-amide]
13,4000,Cc1cc(NC(=O)c2cnc(Cl)nc2C(F)(F)F)on1 [2-Chloro-4-trifluoromethyl-pyrimidine-5-carboxylic acid (3-methyl-isoxazol-5-yl)-amide]
14,380,O=C(Nc1ccc(C(F)(F)F)cc1)c1cnc(Cl)nc1C(F)(F)F [2-Chloro-4-trifluoromethyl-pyrimidine-5-carboxylic acid (4-trifluoromethyl-phenyl)-amide]
15,2300,Cc1ccc(NC(=O)c2cnc(Cl)nc2C(F)(F)F)s1 [2-Chloro-4-trifluoromethyl-pyrimidine-5-carboxylic acid (5-methyl-thiophen-2-yl)-amide]
16,2700,"O=C(c1cnc(Cl)nc1C(F)(F)F)N(Cc1ccccc1)c1cc(Cl)cc(Cl)c1 [2-Chloro-4-trifluoromethyl-pyrimidine-5-carboxylic acid benzyl-(3,5-dichloro-phenyl)-amide]"

row,IC50 [nM],SMILES
1,> 10000,CCCCNC(=O)c1cnc(Cl)nc1C(F)(F)F [2-Chloro-4-trifluoromethyl-pyrimidine-5-carboxylic acid butylamide]
2,> 10000,O=C(Nc1ccccc1)c1cnc(Cl)nc1C(F)(F)F [2-Chloro-4-trifluoromethyl-pyrimidine-5-carboxylic acid phenylamide]
3,> 10000,"O=C(Nc1cc(Cl)cc(Cl)c1)c1cnc(NC2CCCCC2)nc1C(F)(F)F [2-Cyclohexylamino-4-trifluoromethyl-pyrimidine-5-carboxylic acid (3,5-dichloro-phenyl)-amide]"
4,> 10000,"CN(C)c1ncc(C(=O)Nc2cc(Cl)cc(Cl)c2)c(C(F)(F)F)n1 [2-Dimethylamino-4-trifluoromethyl-pyrimidine-5-carboxylic acid (3,5-dichloro-phenyl)-amide]"
5,> 10000,"O=C(Nc1cc(Cl)cc(Cl)c1)c1cnc(=O)[nH]c1C(F)(F)F [2-Hydroxy-4-trifluoromethyl-pyrimidine-5-carboxylic acid (3,5-dichloro-phenyl)-amide]"
6,> 10000,"COc1ncc(C(=O)Nc2cc(Cl)cc(Cl)c2)c(C(F)(F)F)n1 [2-Methoxy-4-trifluoromethyl-pyrimidine-5-carboxylic acid (3,5-dichloro-phenyl)-amide]"
7,> 10000,"O=C(Nc1cc(Cl)cc(Cl)c1)c1cnc(Nc2ccccc2)nc1C(F)(F)F [2-Phenylamino-4-trifluoromethyl-pyrimidine-5-carboxylic acid (3,5-dichloro-phenyl)-amide]"
8,5000,"O=C(Nc1cc(Cl)cc(Cl)c1)c1cnc(N2CCCCC2)nc1C(F)(F)F [2-Piperidin-1-yl-4-trifluoromethyl-pyrimidine-5-carboxylic acid (3,5-dichloro-phenyl)-amide]"
9,170,CCCCOC(=O)c1cc(NC(=O)c2cnc(Cl)nc2C(F)(F)F)cc(C(F)(F)F)c1 [3-[(2-Chloro-4-trifluoromethyl-pyrimidine-5-carbonyl)-amino]-5-trifluoromethyl-benzoic acid butyl ester]
10,1800,O=C(OC1CCCCC1)c1cc(NC(=O)c2cnc(Cl)nc2C(F)(F)F)cc(C(F)(F)F)c1 [3-[(2-Chloro-4-trifluoromethyl-pyrimidine-5-carbonyl)-amino]-5-trifluoromethyl-benzoic acid cyclohexyl ester]
11,4600,CCOP(=O)(COC(=O)c1cc(NC(=O)c2cnc(Cl)nc2C(F)(F)F)cc(C(F)(F)F)c1)OCC [3-[(2-Chloro-4-trifluoromethyl-pyrimidine-5-carbonyl)-amino]-5-trifluoromethyl-benzoic acid diethoxy-phosphorylmethyl ester]
12,280,CCOC(=O)c1cc(NC(=O)c2cnc(Cl)nc2C(F)(F)F)cc(C(F)(F)F)c1 [3-[(2-Chloro-4-trifluoromethyl-pyrimidine-5-carbonyl)-amino]-5-trifluoromethyl-benzoic acid ethyl ester]
13,620,CCCCCCOC(=O)c1cc(NC(=O)c2cnc(Cl)nc2C(F)(F)F)cc(C(F)(F)F)c1 [3-[(2-Chloro-4-trifluoromethyl-pyrimidine-5-carbonyl)-amino]-5-trifluoromethyl-benzoic acid hexyl ester]
14,1800,CCCCCCCCOC(=O)c1cc(NC(=O)c2cnc(Cl)nc2C(F)(F)F)cc(C(F)(F)F)c1 [3-[(2-Chloro-4-trifluoromethyl-pyrimidine-5-carbonyl)-amino]-5-trifluoromethyl-benzoic acid octyl ester]
15,> 10000,"O=C(Nc1cc(Cl)cc(Cl)c1)c1cncnc1C(F)(F)F [4-Trifluoromethyl-pyrimidine-5-carboxylic acid (3,5-dichloro-phenyl)-amide]"
